Test system: A-427
Assay: Growth inhibition of human A427 cells at 20 uM after 96 hrs by crystal violet staining
Type: functional
Settings: A-427, 96 h, read-out: GI
Method in brief: (§1)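 This was a single-concentration screen. Actively dividing cells had 96 h continuous exposure to compound diluted 1000-fold from a DMSO solution into medium. Cells were fixed with glutaraldehyde and stained with crystal violet. Bound dye was redissolved in 70% ethanol and read at OD 570 nm. Growth inhibition was expressed against untreated controls.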
In the case of `COc1ccc(Cn2c3ccccc3c3c(N)cc(N(C)C)nc32)cc1`, the inhibition of growth at 20 µM is reported as less than 50%.

Test system: 5637
Assay: Growth inhibition of human 5637 cells at 20 uM after 96 hrs by crystal violet staining
Type: functional
Settings: Homo sapiens, 5637, 96 h; read-out: GI
Method in brief: as §1
In the case of `CN(C)c1cc(N)c2c3ccc4ccccc4c3n(C)c2n1`, the inhibition of growth at 20 µM is reported as less than 50%. Compound `COc1ccc(Cn2c3ccccc3c3c(N)cc(N(C)C)nc32)cc1` has an inhibition of growth at 20 µM of less than 50%.

Test system: MCF7
Assay: Cytotoxicity against human MCF7 cells after 96 hrs by crystal violet staining
Type: functional, cell-based
Settings: MCF7, 96 h
Method in brief: (§2)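 Compounds were held as 20 mM DMSO stocks at -20 °C and serially diluted in DMSO to working solutions of 20, 10, 5.0, 2.50, 1.25 and […]. Five of these were diluted 1000-fold into medium, with DMSO-only controls. Dividing cells had 96 h continuous exposure, then glutaraldehyde fixation and crystal violet staining. Dye was redissolved in 70% ethanol and read at OD 570 nm. IC50 came from linear regression of log dose–response curves.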
Work on `Cc1c(C)n(Cc2ccccc2)c2nc(N(C)C)cc(N)c12` yielded an IC50 of 13.1 µM. For `C=CCn1c(-c2ccccc2)c(-c2ccccc2)c2c(N)cc(N(C)C)nc21`, the IC50 was 9.04 µM. Compound `Cc1c(-c2ccccc2)sc2nc(N(C)C)cc(N)c12` has an IC50 of 13.6 µM. Work on `Cc1cc2c(N)cc(N(C)C)nc2nc1-c1ccccc1` yielded an IC50 of 11.7 µM. In the case of `CN(C)c1cc(N)c2c(n1)[nH]c1c3ccccc3ccc12`, the IC50 is reported as 7.52 µM. `Nc1cc(N2CCCC2)nc2nc(-c3ccccc3)c(-c3ccccc3)cc12` showed an IC50 of 4.08 µM. `Nc1cc(N2CCCC2)nc2oc(-c3ccccc3)c(-c3ccccc3)c12` showed an IC50 of 14.7 µM. For `CN(C)c1cc(N)c2c3ccc4ccccc4c3n(C)c2n1`, the IC50 was 21.3 µM. Work on `COc1ccc(Cn2c3ccccc3c3c(N)cc(N(C)C)nc32)cc1` yielded an IC50 greater than 20 µM. Compound `CN(C)c1cc(N)c2ccc3ccccc3c2n1` has an IC50 of 6.2 µM. Compound `CN(C)c1cc(N)c2cc(-c3ccccc3)c(-c3ccccc3)nc2n1` has an IC50 of 7.79 µM. `Cc1c2ccncc2c(C)c2c1[nH]c1ccccc12` [ELLIPTECINE] gave an IC50 of 0.43 µM.

Test system: not listed separately
Assay: Cytotoxicity against human LCLC-103H cells after 96 hrs by crystal violet staining
Type: functional, cell-based
Settings: not given
Method in brief: as §2
Work on `Cc1c(C)n(Cc2ccccc2)c2nc(N(C)C)cc(N)c12` yielded an IC50 greater than 20 µM. In the case of `C=CCn1c(-c2ccccc2)c(-c2ccccc2)c2c(N)cc(N(C)C)nc21`, the IC50 is reported as greater than 20 µM. `Cc1c(-c2ccccc2)sc2nc(N(C)C)cc(N)c12` gave an IC50 greater than 20 µM. Work on `Cc1cc2c(N)cc(N(C)C)nc2nc1-c1ccccc1` yielded an IC50 greater than 20 µM. In the case of `CN(C)c1cc(N)c2c(n1)[nH]c1c3ccccc3ccc12`, the IC50 is reported as 9.67 µM. Work on `Nc1cc(N2CCCC2)nc2nc(-c3ccccc3)c(-c3ccccc3)cc12` yielded an IC50 of 12.5 µM. For `Nc1cc(N2CCCC2)nc2oc(-c3ccccc3)c(-c3ccccc3)c12`, the IC50 was greater than 20 µM. `CN(C)c1cc(N)c2c3ccc4ccccc4c3n(C)c2n1` gave an IC50 greater than 20 µM. In the case of `COc1ccc(Cn2c3ccccc3c3c(N)cc(N(C)C)nc32)cc1`, the IC50 is reported as greater than 20 µM. In the case of `CN(C)c1cc(N)c2c3c(n(Cc4ccccc4)c2n1)CCCC3`, the IC50 is reported as greater than 20 µM. In the case of `CN(C)c1cc(N)c2ccc3ccccc3c2n1`, the IC50 is reported as 8.93 µM. With `CN(C)c1cc(N)c2cc(-c3ccccc3)c(-c3ccccc3)nc2n1` the IC50 was 13.7 µM. `Cc1c2ccncc2c(C)c2c1[nH]c1ccccc12` [ELLIPTECINE] gave an IC50 of 0.8 µM.

Test system: DAN-G
Assay: Cytotoxicity against human DAN-G cells after 96 hrs by crystal violet staining
Type: functional, cell-based
Settings: not given
Method in brief: as §2
With `Cc1c(C)n(Cc2ccccc2)c2nc(N(C)C)cc(N)c12` the IC50 was greater than 20 µM. `C=CCn1c(-c2ccccc2)c(-c2ccccc2)c2c(N)cc(N(C)C)nc21` showed an IC50 greater than 20 µM. For `Cc1c(-c2ccccc2)sc2nc(N(C)C)cc(N)c12`, the IC50 was 16.4 µM. For `Cc1cc2c(N)cc(N(C)C)nc2nc1-c1ccccc1`, the IC50 was 18.1 µM. In the case of `CN(C)c1cc(N)c2c(n1)[nH]c1c3ccccc3ccc12`, the IC50 is reported as 9.84 µM. Compound `Nc1cc(N2CCCC2)nc2nc(-c3ccccc3)c(-c3ccccc3)cc12` has an IC50 of 6.34 µM. Compound `Nc1cc(N2CCCC2)nc2oc(-c3ccccc3)c(-c3ccccc3)c12` has an IC50 greater than 20 µM. `CN(C)c1cc(N)c2c3ccc4ccccc4c3n(C)c2n1` gave an IC50 greater than 20 µM. `COc1ccc(Cn2c3ccccc3c3c(N)cc(N(C)C)nc32)cc1` showed an IC50 greater than 20 µM. With `CN(C)c1cc(N)c2c3c(n(Cc4ccccc4)c2n1)CCCC3` the IC50 was greater than 20 µM. Work on `CN(C)c1cc(N)c2ccc3ccccc3c2n1` yielded an IC50 of 10.2 µM. Compound `CN(C)c1cc(N)c2cc(-c3ccccc3)c(-c3ccccc3)nc2n1` has an IC50 of 11.6 µM.

Test system: RT-4
Assay: Cytotoxicity against human RT4 cells after 96 hrs by crystal violet staining
Type: functional, cell-based
Settings: RT-4, 96 h
Method in brief: as §2
For `Cc1c(C)n(Cc2ccccc2)c2nc(N(C)C)cc(N)c12`, the IC50 was 19.6 µM. Work on `C=CCn1c(-c2ccccc2)c(-c2ccccc2)c2c(N)cc(N(C)C)nc21` yielded an IC50 of 12.1 µM. In the case of `Cc1c(-c2ccccc2)sc2nc(N(C)C)cc(N)c12`, the IC50 is reported as 6.19 µM. With `Cc1cc2c(N)cc(N(C)C)nc2nc1-c1ccccc1` the IC50 was 5 µM. `CN(C)c1cc(N)c2c(n1)[nH]c1c3ccccc3ccc12` gave an IC50 of 6.56 µM. With `Nc1cc(N2CCCC2)nc2nc(-c3ccccc3)c(-c3ccccc3)cc12` the IC50 was 12 µM. In the case of `Nc1cc(N2CCCC2)nc2oc(-c3ccccc3)c(-c3ccccc3)c12`, the IC50 is reported as 17.7 µM. For `CN(C)c1cc(N)c2c3ccc4ccccc4c3n(C)c2n1`, the IC50 was 12.9 µM. In the case of `CN(C)c1cc(N)c2ccc3ccccc3c2n1`, the IC50 is reported as 7.82 µM. Compound `CN(C)c1cc(N)c2cc(-c3ccccc3)c(-c3ccccc3)nc2n1` has an IC50 of 14.4 µM. For `Cc1c2ccncc2c(C)c2c1[nH]c1ccccc12` [ELLIPTECINE], the IC50 was 1.21 µM.

Test system: A-427
Assay: Cytotoxicity against human A427 cells after 96 hrs by crystal violet staining
Type: functional, cell-based
Settings: A-427, 96 h
Method in brief: as §2
`Cc1c(C)n(Cc2ccccc2)c2nc(N(C)C)cc(N)c12` gave an IC50 of 12.5 µM. `C=CCn1c(-c2ccccc2)c(-c2ccccc2)c2c(N)cc(N(C)C)nc21` gave an IC50 of 3.93 µM. For `Cc1c(-c2ccccc2)sc2nc(N(C)C)cc(N)c12`, the IC50 was 15.3 µM. With `Cc1cc2c(N)cc(N(C)C)nc2nc1-c1ccccc1` the IC50 was 11.8 µM. With `CN(C)c1cc(N)c2c(n1)[nH]c1c3ccccc3ccc12` the IC50 was 6.58 µM. For `Nc1cc(N2CCCC2)nc2nc(-c3ccccc3)c(-c3ccccc3)cc12`, the IC50 was 4.33 µM. Compound `Nc1cc(N2CCCC2)nc2oc(-c3ccccc3)c(-c3ccccc3)c12` has an IC50 of 13.8 µM. For `CN(C)c1cc(N)c2c3ccc4ccccc4c3n(C)c2n1`, the IC50 was 14.3 µM. `COc1ccc(Cn2c3ccccc3c3c(N)cc(N(C)C)nc32)cc1` gave an IC50 greater than 20 µM. Compound `CN(C)c1cc(N)c2ccc3ccccc3c2n1` has an IC50 of 8.22 µM. In the case of `CN(C)c1cc(N)c2cc(-c3ccccc3)c(-c3ccccc3)nc2n1`, the IC50 is reported as 7.93 µM. Compound `Cc1c2ccncc2c(C)c2c1[nH]c1ccccc12` [ELLIPTECINE] has an IC50 of 0.89 µM.

Test system: 5637
Assay: Cytotoxicity against human 5637 cells after 96 hrs by crystal violet staining
Type: functional, cell-based
Settings: Homo sapiens, 5637, 96 h
Method in brief: as §2
In the case of `Cc1c(C)n(Cc2ccccc2)c2nc(N(C)C)cc(N)c12`, the IC50 is reported as 11.8 µM. `C=CCn1c(-c2ccccc2)c(-c2ccccc2)c2c(N)cc(N(C)C)nc21` gave an IC50 of 16.9 µM. Work on `Cc1c(-c2ccccc2)sc2nc(N(C)C)cc(N)c12` yielded an IC50 of 17.7 µM. `Cc1cc2c(N)cc(N(C)C)nc2nc1-c1ccccc1` showed an IC50 of 8.82 µM. Work on `CN(C)c1cc(N)c2c(n1)[nH]c1c3ccccc3ccc12` yielded an IC50 of 7.9 µM. In the case of `Nc1cc(N2CCCC2)nc2nc(-c3ccccc3)c(-c3ccccc3)cc12`, the IC50 is reported as 2.75 µM. Compound `Nc1cc(N2CCCC2)nc2oc(-c3ccccc3)c(-c3ccccc3)c12` has an IC50 of 18.4 µM. Compound `CN(C)c1cc(N)c2c3ccc4ccccc4c3n(C)c2n1` has an IC50 greater than 20 µM. `COc1ccc(Cn2c3ccccc3c3c(N)cc(N(C)C)nc32)cc1` gave an IC50 greater than 20 µM. Compound `CN(C)c1cc(N)c2ccc3ccccc3c2n1` has an IC50 of 10 µM. In the case of `CN(C)c1cc(N)c2cc(-c3ccccc3)c(-c3ccccc3)nc2n1`, the IC50 is reported as 8.03 µM. `Cc1c2ccncc2c(C)c2c1[nH]c1ccccc12` [ELLIPTECINE] showed an IC50 of 0.89 µM.

Test system: not listed separately
Assay: Growth inhibition of human LCLC-103H cells at 20 uM after 96 hrs by crystal violet staining
Type: functional
Settings: read-out: GI
Method in brief: as §1
Work on `Cc1c(C)n(Cc2ccccc2)c2nc(N(C)C)cc(N)c12` yielded an inhibition of growth at 20 µM of less than 50%. `C=CCn1c(-c2ccccc2)c(-c2ccccc2)c2c(N)cc(N(C)C)nc21` gave an inhibition of growth at 20 µM of less than 50%. Work on `Cc1c(-c2ccccc2)sc2nc(N(C)C)cc(N)c12` yielded an inhibition of growth at 20 µM of less than 50%. `Cc1cc2c(N)cc(N(C)C)nc2nc1-c1ccccc1` showed an inhibition of growth at 20 µM of less than 50%. `Nc1cc(N2CCCC2)nc2oc(-c3ccccc3)c(-c3ccccc3)c12` showed an inhibition of growth at 20 µM of less than 50%. Compound `CN(C)c1cc(N)c2c3ccc4ccccc4c3n(C)c2n1` has an inhibition of growth at 20 µM of less than 50%. For `COc1ccc(Cn2c3ccccc3c3c(N)cc(N(C)C)nc32)cc1`, the inhibition of growth at 20 µM was less than 50%. With `CN(C)c1cc(N)c2c3c(n(Cc4ccccc4)c2n1)CCCC3` the inhibition of growth at 20 µM was less than 50%.

Test system: DAN-G
Assay: Growth inhibition of human DAN-G cells at 20 uM after 96 hrs by crystal violet staining
Type: functional
Settings: read-out: GI
Method in brief: as §1
Compound `Cc1c(C)n(Cc2ccccc2)c2nc(N(C)C)cc(N)c12` has an inhibition of growth at 20 µM of less than 50%. In the case of `C=CCn1c(-c2ccccc2)c(-c2ccccc2)c2c(N)cc(N(C)C)nc21`, the inhibition of growth at 20 µM is reported as less than 50%. For `Nc1cc(N2CCCC2)nc2oc(-c3ccccc3)c(-c3ccccc3)c12`, the inhibition of growth at 20 µM was less than 50%. Work on `CN(C)c1cc(N)c2c3ccc4ccccc4c3n(C)c2n1` yielded an inhibition of growth at 20 µM of less than 50%. `COc1ccc(Cn2c3ccccc3c3c(N)cc(N(C)C)nc32)cc1` gave an inhibition of growth at 20 µM of less than 50%. With `CN(C)c1cc(N)c2c3c(n(Cc4ccccc4)c2n1)CCCC3` the inhibition of growth at 20 µM was less than 50%.

Test system: MCF7
Assay: Growth inhibition of human MCF7 cells at 20 uM after 96 hrs by crystal violet staining
Type: functional
Settings: MCF7, 96 h, read-out: GI
Method in brief: as §1
Compound `COc1ccc(Cn2c3ccccc3c3c(N)cc(N(C)C)nc32)cc1` has an inhibition of growth at 20 µM of less than 50%.
